Test results from ChEMBL document CHEMBL1926569, “Novel (E)-1-(4-methyl-2-(alkylamino)thiazol-5-yl)-3-arylprop-2-en-1-ones as potent antimicrobial agents” (2011).

Assays:
Listeria monocytogenes [1] = experiment: Antibacterial activity against Listeria monocytogenes NCTC 7973 after 24 hrs by microdilution method; type: functional; conditions: NCTC 7973, 24 h
Outline: (§1)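 Broth microdilution in 96-well plates. Bacterial suspensions were adjusted in sterile saline to 1.0 × 10⁵ CFU/ml, prepared daily and kept at 4 °C. Compound was added to LB broth with 1.0 × 10⁴ CFU per well and shaken at 160 rpm for 24 h at […] (so in the source). MIC is the lowest concentration with no visible growth under a binocular microscope. OD655 was also read. Duplicate, repeated three times.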

Staphylococcus aureus [2] = experiment: Antibacterial activity against Staphylococcus aureus ATCC 6538 after 24 hrs by microdilution method; type: functional; conditions: ATCC 6538, 24 h; outline: as §1
Aspergillus flavus [3] = experiment: Antifungal activity against Aspergillus flavus ATCC 9643 after 72 hrs by serial dilution technique; type: functional; conditions: ATCC 9643, 72 h
Outline: (§2)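 Modified microdilution in 96-well plates. Fungi were kept on malt agar at 4 °C. Spores were washed off in sterile 0.85% saline with 0.1% Tween 80. Compounds were dissolved at 1 mg/ml in 5% DMSO with 0.1% Tween 80 and added to malt broth with inoculum. Plates were shaken at 160 rpm for 72 h at 28 °C. Duplicate, repeated three times.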

Aspergillus ochraceus [4] = experiment: Ratio of bifonazole to compound for Aspergillus ochraceus ATCC 12066; type: functional
Salmonella typhimurium [5] = experiment: Antibacterial activity against Salmonella Typhimurium ATCC 13311 incubated for 24 hrs followed by serial sub-cultivation for 24 hrs by microdilution; type: functional, Salmonella enterica subsp. enterica serovar Typhimurium; conditions: Salmonella enterica, ATCC 13311, 24 h
Outline: (§3)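 MBC: after the 24 h LB broth microdilution (1.0 × 10⁴ CFU per well, 160 rpm), wells were serially sub-cultured into fresh broth plates and incubated a further 24 h. MBC is the lowest concentration with no visible growth, taken as 99.5% killing of the original inoculum. Duplicate, repeated three times.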

Candida albicans [6] = experiment: Antifungal activity against Candida albicans isolated from human incubated for 72 hrs followed by serial sub-cultivation for 72 hrs by serial dilution technique; type: functional
Outline: (§4)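 MFC: material from 72 h malt broth microdilution wells was serially sub-cultured into fresh broth plates and incubated a further 72 h at 28 °C. Fungicidal concentration is taken from growth after sub-culture. Duplicate, repeated three times.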

Aspergillus ochraceus [7] = experiment: Antifungal activity against Aspergillus ochraceus ATCC 12066 after 72 hrs by serial dilution technique; type: functional; conditions: ATCC 12066, 72 h; outline: as §2
Trichoderma viride [8] = experiment: Ratio of bifonazole to compound for Trichoderma viride IAM 5061; type: functional
Staphylococcus aureus [9] = experiment: Antibacterial activity against Staphylococcus aureus ATCC 6538 incubated for 24 hrs followed by serial sub-cultivation for 24 hrs by microdilution method; type: functional; conditions: ATCC 6538, 24 h; outline: as §3
Candida albicans [10] = experiment: Antifungal activity against Candida albicans isolated from human after 72 hrs by serial dilution technique; type: functional; outline: as §2
Talaromyces funiculosus [11] = experiment: Antifungal activity against Penicillium funiculosum ATCC 36839 incubated for 72 hrs followed by serial sub-cultivation for 72 hrs by serial dilution technique; type: functional; conditions: ATCC 36839, 72 h; outline: as §4
Trichoderma viride [12] = experiment: Antifungal activity against Trichoderma viride IAM 5061 after 72 hrs by serial dilution technique; type: functional; conditions: IAM 5061, 72 h; outline: as §2
Pseudomonas aeruginosa [13] = experiment: Antibacterial activity against Pseudomonas aeruginosa ATCC 27853 incubated for 24 hrs followed by serial sub-cultivation for 24 hrs by microdilution; type: functional; conditions: ATCC 27853, 24 h; outline: as §3
Aspergillus fumigatus [14] = experiment: Antifungal activity against Aspergillus fumigatus isolated from human incubated for 72 hrs followed by serial sub-cultivation for 72 hrs by serial dilution technique; type: functional; outline: as §4
Pseudomonas aeruginosa [15] = experiment: Antibacterial activity against Pseudomonas aeruginosa ATCC 27853 after 24 hrs by microdilution method; type: functional; conditions: ATCC 27853, 24 h; outline: as §1
Micrococcus flavus [16] = experiment: Antibacterial activity against Micrococcus flavus ATCC 10240 after 24 hrs by microdilution method; type: functional; conditions: ATCC 10240, 24 h; outline: as §1
Escherichia coli [17] = experiment: Antibacterial activity against Escherichia coli ATCC 35210 incubated for 24 hrs followed by serial sub-cultivation for 24 hrs by microdilution; type: functional; conditions: ATCC 35210, 24 h; outline: as §3
Aspergillus ochraceus [18] = experiment: Antifungal activity against Aspergillus ochraceus ATCC 12066 incubated for 72 hrs followed by serial sub-cultivation for 72 hrs by serial dilution technique; type: functional; conditions: ATCC 12066, 72 h; outline: as §4
Candida albicans [19] = experiment: Ratio of ketoconazole to compound for Candida albicans isolated from human; type: functional
Trichoderma viride [20] = experiment: Antifungal activity against Trichoderma viride IAM 5061 incubated for 72 hrs followed by serial sub-cultivation for 72 hrs by serial dilution technique; type: functional; conditions: IAM 5061, 72 h; outline: as §4
Salmonella typhimurium [21] = experiment: Antibacterial activity against Salmonella Typhimurium ATCC 13311 after 24 hrs by microdilution method; type: functional, Salmonella enterica subsp. enterica serovar Typhimurium; conditions: Salmonella enterica, ATCC 13311, 24 h; outline: as §1
Aspergillus niger [22] = experiment: Antifungal activity against Aspergillus niger ATCC 6275 incubated for 72 hrs followed by serial sub-cultivation for 72 hrs by serial dilution technique; type: functional; conditions: ATCC 6275, 72 h; outline: as §4
Candida albicans [23] = experiment: Ratio of bifonazole to compound for Candida albicans isolated from human; type: functional
Enterococcus faecalis [24] = experiment: Antibacterial activity against Enterococcus faecalis isolated from human after 24 hrs by microdilution method; type: functional; outline: as §1
Pseudomonas aeruginosa [25] = experiment: Ratio of ampicillin MIC to compound MIC for Pseudomonas aeruginosa ATCC 27853; type: functional
Penicillium ochrochloron [26] = experiment: Antifungal activity against Penicillium ochrochloron ATCC 9112 incubated for 72 hrs followed by serial sub-cultivation for 72 hrs by serial dilution technique; type: functional; conditions: ATCC 9112, 72 h; outline: as §4
Bacillus cereus [27] = experiment: Antibacterial activity against clinical isolate of Bacillus cereus incubated for 24 hrs followed by serial sub-cultivation for 24 hrs by microdilution; type: functional; outline: as §3
Micrococcus flavus [28] = experiment: Antibacterial activity against Micrococcus flavus ATCC 10240 incubated for 24 hrs followed by serial sub-cultivation for 24 hrs by microdilution; type: functional; conditions: ATCC 10240, 24 h; outline: as §3
Talaromyces funiculosus [29] = experiment: Ratio of bifonazole to compound for Penicillium funiculosum ATCC 36839; type: functional
Penicillium ochrochloron [30] = experiment: Antifungal activity against Penicillium ochrochloron ATCC 9112 after 72 hrs by serial dilution technique; type: functional; conditions: ATCC 9112, 72 h; outline: as §2
Penicillium ochrochloron [31] = experiment: Ratio of bifonazole to compound for Penicillium ochrochloron ATCC 9112; type: functional
Aspergillus flavus [32] = experiment: Antifungal activity against Aspergillus flavus ATCC 9643 incubated for 72 hrs followed by serial sub-cultivation for 72 hrs by serial dilution technique; type: functional; conditions: ATCC 9643, 72 h; outline: as §4
Listeria monocytogenes [33] = experiment: Antibacterial activity against Listeria monocytogenes NCTC 7973 incubated for 24 hrs followed by serial sub-cultivation for 24 hrs by microdilution; type: functional; conditions: NCTC 7973, 24 h; outline: as §3
Enterococcus faecalis [34] = experiment: Antibacterial activity against Enterococcus faecalis isolated from human incubated for 24 hrs followed by serial sub-cultivation for 24 hrs by microdilution; type: functional; outline: as §3
Escherichia coli [35] = experiment: Antibacterial activity against Escherichia coli ATCC 35210 after 24 hrs by microdilution method; type: functional; conditions: ATCC 35210, 24 h; outline: as §1
Aspergillus niger [36] = experiment: Ratio of bifonazole to compound for Aspergillus niger ATCC 6275; type: functional
Aspergillus niger [37] = experiment: Antifungal activity against Aspergillus niger ATCC 6275 after 72 hrs by serial dilution technique; type: functional; conditions: ATCC 6275, 72 h; outline: as §2
Bacillus cereus [38] = experiment: Antibacterial activity against clinical isolate of Bacillus cereus after 24 hrs by microdilution method; type: functional; outline: as §1
Penicillium ochrochloron [39] = experiment: Ratio of ketoconazole to compound for Penicillium ochrochloron ATCC 9112; type: functional
Aspergillus ochraceus [40] = experiment: Antifungal activity against Aspergillus ochraceus after 72 hrs by serial dilution technique
Aspergillus ochraceus [41] = experiment: Ratio of ketoconazole to compound for Aspergillus ochraceus ATCC 12066; type: functional
Aspergillus fumigatus [42] = experiment: Ratio of ketoconazole to compound for Aspergillus fumigatus isolated from human; type: functional
Talaromyces funiculosus [43] = experiment: Antifungal activity against Penicillium funiculosum ATCC 36839 after 72 hrs by serial dilution technique; type: functional; conditions: ATCC 36839, 72 h; outline: as §2

CCNc1nc(C)c(C(=O)/C=C/c2ccc(F)cc2)s1
103 µM: MBC (Listeria monocytogenes [33])
68.9 µM: MIC (Staphylococcus aureus [2]) | MIC (Aspergillus flavus [3]) | MFC (Candida albicans [6]) | MIC (Aspergillus ochraceus [7]) | MBC (Staphylococcus aureus [9]) | MFC (Talaromyces funiculosus [11]) | MBC (Pseudomonas aeruginosa [13]) | MFC (Aspergillus fumigatus [14]) | MIC (Pseudomonas aeruginosa [15]) | MBC (Escherichia coli [17]) | MFC (Trichoderma viride [20]) | MBC (Micrococcus flavus [28]) | MIC (Penicillium ochrochloron [30]) | MBC (Enterococcus faecalis [34])
34.5 µM: MIC (Candida albicans [10]) | MIC (Trichoderma viride [12]) | MIC (Aspergillus niger [37]) | MIC (Talaromyces funiculosus [43])
10: Ratio (Aspergillus ochraceus [4]) | Ratio (Trichoderma viride [8]) | Ratio (Candida albicans [19]) | Ratio (Candida albicans [23]) | Ratio (Pseudomonas aeruginosa [25]) | Ratio (Talaromyces funiculosus [29]) | Ratio (Penicillium ochrochloron [31]) | Ratio (Aspergillus niger [36]) | Ratio (Penicillium ochrochloron [39]) | Ratio (Aspergillus ochraceus [41]) | Ratio (Aspergillus fumigatus [42])
86.2 µM: MIC (Listeria monocytogenes [1]) | MFC (Aspergillus ochraceus [18]) | MFC (Penicillium ochrochloron [26]) | MBC (Bacillus cereus [27]) | MFC (Aspergillus flavus [32]) | MIC (Bacillus cereus [38])
51.7 µM: MBC (Salmonella typhimurium [5]) | MIC (Micrococcus flavus [16]) | MIC (Salmonella typhimurium [21]) | MFC (Aspergillus niger [22]) | MIC (Enterococcus faecalis [24]) | MIC (Escherichia coli [35]) | MIC (Aspergillus ochraceus [40])

CCNc1nc(C)c(C(=O)/C=C/c2cccc(F)c2)s1
34.5 µM: MIC (Candida albicans [10]) | MIC (Trichoderma viride [12]) | MIC (Micrococcus flavus [16]) | MIC (Penicillium ochrochloron [30]) | MIC (Aspergillus niger [37]) | MIC (Aspergillus ochraceus [40]) | MIC (Talaromyces funiculosus [43])
51.7 µM: MBC (Salmonella typhimurium [5]) | MIC (Salmonella typhimurium [21]) | MIC (Enterococcus faecalis [24]) | MIC (Bacillus cereus [38])
103 µM: MBC (Staphylococcus aureus [9])
86.2 µM: MIC (Listeria monocytogenes [1]) | MBC (Escherichia coli [17]) | MFC (Aspergillus ochraceus [18]) | MBC (Micrococcus flavus [28]) | MFC (Aspergillus flavus [32]) | MBC (Listeria monocytogenes [33])
10: Ratio (Aspergillus ochraceus [4]) | Ratio (Trichoderma viride [8]) | Ratio (Candida albicans [19]) | Ratio (Candida albicans [23]) | Ratio (Pseudomonas aeruginosa [25]) | Ratio (Talaromyces funiculosus [29]) | Ratio (Penicillium ochrochloron [31]) | Ratio (Aspergillus niger [36]) | Ratio (Penicillium ochrochloron [39]) | Ratio (Aspergillus ochraceus [41]) | Ratio (Aspergillus fumigatus [42])
68.9 µM: MIC (Staphylococcus aureus [2]) | MIC (Aspergillus flavus [3]) | MFC (Candida albicans [6]) | MIC (Aspergillus ochraceus [7]) | MFC (Talaromyces funiculosus [11]) | MBC (Pseudomonas aeruginosa [13]) | MFC (Aspergillus fumigatus [14]) | MIC (Pseudomonas aeruginosa [15]) | MFC (Trichoderma viride [20]) | MFC (Aspergillus niger [22]) | MFC (Penicillium ochrochloron [26]) | MBC (Bacillus cereus [27]) | MBC (Enterococcus faecalis [34]) | MIC (Escherichia coli [35])
